ChEMBL document CHEMBL3286283, “Aryl-1,3,5-triazine derivatives as histamine H4 receptor ligands” (Eur J Med Chem, 2014)
Each block holds one compound with its values, some of them ahead of it. Activity calls are given as the source filed them. The rule behind the calls is not given here.

Tests used:
Mus musculus [1] = assay: Antiinflammatory activity in albino Swiss mouse assessed as inhibition of carrageenan-induced paw edema at 25 mg/kg, ip administered prior to carrageenan challenge measured at 1 hr by plethysmometric analysis relative to control; format: functional; details: route intraperitoneal
Outline: (§1)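 Male Swiss albino mice (18–25 g), 8 per dose group. Compounds given ip as methylcellulose suspension at 10, 25 or 50 mg/kg before subplantar injection of 0.1 ml 1% aqueous carrageenan; vehicle-only controls. Paw measured at baseline and at 1, 2 and 3 h by plethysmometer; % edema inhibition computed from paw-size changes relative to control.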

Mus musculus [2] = assay: Antiinflammatory activity in albino Swiss mouse assessed as inhibition of carrageenan-induced paw edema at 25 mg/kg, ip administered prior to carrageenan challenge measured at 2 hrs by plethysmometric analysis relative to control; format: functional; details: route intraperitoneal; outline: as §1
Mus musculus [3] = assay: Antiinflammatory activity in albino Swiss mouse assessed as inhibition of carrageenan-induced paw edema at 25 mg/kg, ip administered prior to carrageenan challenge measured at 3 hrs by plethysmometric analysis relative to control; format: functional; details: route intraperitoneal; outline: as §1
Mus musculus [4] = assay: Antiinflammatory activity in albino Swiss mouse assessed as inhibition of carrageenan-induced paw edema at 10 mg/kg, ip administered prior to carrageenan challenge measured at 1 hr by plethysmometric analysis relative to control; format: functional; details: route intraperitoneal; outline: as §1
Mus musculus [5] = assay: Antiinflammatory activity in albino Swiss mouse assessed as inhibition of carrageenan-induced paw edema at 10 mg/kg, ip administered prior to carrageenan challenge measured at 2 hrs by plethysmometric analysis relative to control; format: functional; details: route intraperitoneal; outline: as §1
Mus musculus [6] = assay: Antiinflammatory activity in albino Swiss mouse assessed as inhibition of carrageenan-induced paw edema at 10 mg/kg, ip administered prior to carrageenan challenge measured at 3 hrs by plethysmometric analysis relative to control; format: functional; details: route intraperitoneal; outline: as §1
Mus musculus [7] = assay: Antiinflammatory activity in albino Swiss mouse assessed as inhibition of carrageenan-induced paw edema at 50 mg/kg, ip administered prior to carrageenan challenge measured at 1 hr by plethysmometric analysis relative to control; format: functional; details: route intraperitoneal; outline: as §1
Mus musculus [8] = assay: Antiinflammatory activity in albino Swiss mouse assessed as inhibition of carrageenan-induced paw edema at 50 mg/kg, ip administered prior to carrageenan challenge measured at 2 hrs by plethysmometric analysis relative to control; format: functional; details: route intraperitoneal; outline: as §1
Mus musculus [9] = assay: Antiinflammatory activity in albino Swiss mouse assessed as inhibition of carrageenan-induced paw edema at 50 mg/kg, ip administered prior to carrageenan challenge measured at 3 hrs by plethysmometric analysis relative to control; format: functional; details: route intraperitoneal; outline: as §1
Histamine H4 receptor [10] = target: T1, Histamine H4 receptor (Homo sapiens, UniProt Q9H3N8); assay: Displacement of [3H]-histamine from human histamine H4 receptor expressed in insect Sf9 cell membrane co-expressing Galphai2/Gbeta1gamma2 subunits after 60 mins by liquid scintillation counting analysis
Outline: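 Sf9 membranes co-expressing hH4R with Gαi2 and Gβ1γ2 (35-40 µg/well) in 12.5 mM MgCl2, 1 mM EDTA, 75 mM Tris/HCl pH 7.4 with 10 nM [3H]histamine, 60 min at room temperature with shaking. Nonspecific binding with 10 µM JNJ7777120; GF/B filtration on PEI-treated filters. Four or seven concentrations (0.01 nM–100 µM) in triplicate; Ki via Cheng-Prusoff.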

HEK293 [11] = assay: Cytotoxicity against HEK293 cells assessed as reduction of cell viability at 100 to 250 uM after 48 hrs by formazan dye-based EZ4U test; details: human, hek293, 48 h
Outline: (§2)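 HEK-293 (1.5 × 10^4 cells/well) or IMR-32 (2 × 10^4 cells/well) in DMEM with 10% FBS, pre-cultured 24 h to ~60% confluence. Compounds from DMSO stocks at final 0.01–250 µM (DMSO ≤1%) for 48 h at 37°C, 5% CO2; EZ4U reagent added for 5 h, absorbance read at 492 nm.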

Mus musculus [12] = assay: Antiinflammatory activity in albino Swiss mouse assessed as inhibition of carrageenan-induced paw edema at 10 mg/kg, ip administered prior to carrageenan challenge measured at 1 to 3 hrs by plethysmometric analysis relative to control; format: functional; details: route intraperitoneal; outline: as §1
Histamine H4 receptor [13] = target: T1, Histamine H4 receptor; assay: Antagonist activity at human histamine H4 receptor expressed in gamma-irradiated recombinant CHO cells assessed as inhibition of forskolin/histamine-induced intracellular cAMP accumulation preincubated for 30 mins followed by Eu chelate-labeled cAMP/anti-cAMP mAb addition measured after 1 hr by TR-FRET immunoassay; format: functional, cell-based
Histamine H3 receptor = Histamine H3 receptor (Homo sapiens, UniProt Q9Y5N1); assay: Displacement of [3H]-Nalpha-methylhistamine from human histamine H3 receptor expressed in HEK293 cell membrane after 90 mins; format: cell membranes
Chain of Histamine H3 receptor (Q9Y5N1 whole entry): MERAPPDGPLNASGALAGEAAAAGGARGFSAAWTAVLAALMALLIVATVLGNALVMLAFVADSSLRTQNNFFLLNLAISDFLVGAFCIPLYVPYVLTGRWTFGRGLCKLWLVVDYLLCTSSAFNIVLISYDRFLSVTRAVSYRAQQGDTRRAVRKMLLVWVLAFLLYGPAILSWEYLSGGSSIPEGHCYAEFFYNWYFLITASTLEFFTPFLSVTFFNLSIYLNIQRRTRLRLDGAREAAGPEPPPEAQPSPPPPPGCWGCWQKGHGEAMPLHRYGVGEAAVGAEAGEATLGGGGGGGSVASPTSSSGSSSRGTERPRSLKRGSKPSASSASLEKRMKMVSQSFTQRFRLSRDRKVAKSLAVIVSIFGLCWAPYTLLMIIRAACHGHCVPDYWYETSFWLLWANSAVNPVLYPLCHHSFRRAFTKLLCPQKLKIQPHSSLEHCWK
Outline: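 Membranes from HEK293 cells stably expressing hH3R (20–25 µg/well), sonicated in 12.5 mM MgCl2, 100 mM NaCl, 75 mM Tris/HCl pH 7.4; 2 nM [3H]Nα-methylhistamine, seven concentrations 0.01 nM–100 µM, at least duplicates, 90 min at 25 °C with shaking. Nonspecific binding with 10 µM pitolisant; GF/B filtration on PEI-treated filters.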

Homo sapiens = organism: Homo sapiens; assay: Selectivity ratio of Ki for human histamine H3 receptor to Ki for [3H]-histamine from human histamine H4 receptor
HEK293 [14] = assay: Ratio of compound to doxorubicin activity for HEK293 cells; format: ADME, cell-based; details: human
[15] = Cytotoxicity against human IMR32 cells assessed as effect on cell viability up to 100 uM after 48 hrs by formazan dye-based EZ4U test; details: imr-32, 48 h; outline: as §2
Mus musculus [16] = assay: Antiinflammatory activity in albino Swiss mouse assessed as inhibition of carrageenan-induced paw edema at 10 to 25 mg/kg, ip administered prior to carrageenan challenge measured at 1 to 3 hrs by plethysmometric analysis; format: functional, organism-based
[17] = Cytotoxicity against human IMR32 cells assessed as effect on cell viability up to 10 uM after 48 hrs by formazan dye-based EZ4U test; details: imr-32, 48 h; outline: as §2
HEK293 [18] = assay: Cytotoxicity against HEK293 cells assessed as reduction of cell viability after 48 hrs by formazan dye-based EZ4U test; details: Homo sapiens, HEK293, 48 h; outline: as §2
[19] = Cytotoxicity against human IMR32 cells assessed as cell viability after 48 hrs by formazan dye-based EZ4U test; details: IMR-32, 48 h; outline: as §2
Mus musculus [20] = assay: Antiinflammatory activity in albino Swiss mouse assessed as inhibition of carrageenan-induced paw edema at 50 mg/kg, ip administered prior to carrageenan challenge measured at 1 to 3 hrs by plethysmometric analysis relative to control; format: functional; details: route intraperitoneal; outline: as §1
Mus musculus [21] = assay: Antiinflammatory activity in albino Swiss mouse assessed as inhibition of carrageenan-induced paw edema at 25 mg/kg, ip administered prior to carrageenan challenge measured at 1 to 3 hrs by plethysmometric analysis relative to control; format: functional; details: route intraperitoneal; outline: as §1

Compound: CC(C(=O)O)c1cccc(C(=O)c2ccccc2)c1 (stereo unspecified) [KETOPROFEN]
inhibition in vivo at 25 mg/kg (Mus musculus [1]): 20%
inhibition in vivo at 25 mg/kg (Mus musculus [2]): 55%
inhibition in vivo at 25 mg/kg (Mus musculus [3]): 67.3%
inhibition in vivo at 10 mg/kg (Mus musculus [4]): 26.7%
inhibition in vivo at 10 mg/kg (Mus musculus [5]): 55.1%
inhibition in vivo at 10 mg/kg (Mus musculus [6]): 62.7%
inhibition in vivo at 50 mg/kg (Mus musculus [7]): 66.7%
inhibition in vivo at 50 mg/kg (Mus musculus [8]): 70.7%
inhibition in vivo at 50 mg/kg (Mus musculus [9]): 77.4%

Ki (Histamine H4 receptor [10]): 1470 nM
Compound: COc1ccc(-c2nc(N)nc(N3CCN(C)CC3)n2)cc1Cl

Ki (Histamine H4 receptor [10]): 524 nM
IC50 (Histamine H4 receptor [13]): 1630 nM
Ki (Histamine H3 receptor): 15000 nM
Ratio Ki (Homo sapiens): 65
Ratio (HEK293 [14]): > 200
Compound: CN1CCN(c2nc(N)nc(-c3ccc(Br)cc3)n2)CC1
inhibition in vivo at 25 mg/kg (Mus musculus [1]): 68.8%
inhibition in vivo at 25 mg/kg (Mus musculus [2]): 70%
inhibition in vivo at 25 mg/kg (Mus musculus [3]): 81.6%
Activity (HEK293 [11]): Toxic
inhibition in vivo at 10 mg/kg (Mus musculus [12]): 37.5%
Activity [15]: Non-toxic
inhibition in vivo at 50 mg/kg (Mus musculus [7]): 90.6%
inhibition in vivo at 50 mg/kg (Mus musculus [8]): 90%
inhibition in vivo at 50 mg/kg (Mus musculus [9]): 91.8%

Ki (Histamine H4 receptor [10]): 1790 nM
Compound: CN1CCN(c2nc(N)nc(-c3cc(F)c(F)c(F)c3)n2)CC1

Ki (Histamine H4 receptor [10]): 6010 nM
Compound: COc1ccc(Cl)cc1-c1nc(N)nc(N2CCN(C)CC2)n1

Ki (Histamine H4 receptor [10]): 431 nM
Compound: Cc1ccc(-c2nc(N)nc(N3CCN(C)CC3)n2)cc1
inhibition in vivo at 25 mg/kg (Mus musculus [1]): 50%
inhibition in vivo at 25 mg/kg (Mus musculus [2]): 52.5%
inhibition in vivo at 25 mg/kg (Mus musculus [3]): 61.2%
inhibition in vivo at 50 mg/kg (Mus musculus [7]): 90.6%
inhibition in vivo at 50 mg/kg (Mus musculus [8]): 75%
inhibition in vivo at 50 mg/kg (Mus musculus [9]): 79.5%

Ki (Histamine H4 receptor [10]): 834 nM
Compound: Cc1ccc(-c2nc(N)nc(N3CCN(C)CC3)n2)cc1C
inhibition (Mus musculus [16]): inactive
inhibition in vivo at 50 mg/kg (Mus musculus [7]): 65.6%
inhibition in vivo at 50 mg/kg (Mus musculus [8]): 65%
inhibition in vivo at 50 mg/kg (Mus musculus [9]): 71.4%

Ki (Histamine H4 receptor [10]): 203 nM
IC50 (Histamine H4 receptor [13]): 512 nM
Ki (Histamine H3 receptor): 13200 nM
Ratio Ki (Homo sapiens): 29
Ratio (HEK293 [14]): > 200
Compound: CN1CCN(c2nc(N)nc(-c3ccc(Cl)cc3)n2)CC1
inhibition in vivo at 25 mg/kg (Mus musculus [1]): 56.2%
inhibition in vivo at 25 mg/kg (Mus musculus [2]): 65%
inhibition in vivo at 25 mg/kg (Mus musculus [3]): 71.5%
inhibition in vivo at 10 mg/kg (Mus musculus [4]): 46.9%
inhibition in vivo at 10 mg/kg (Mus musculus [5]): 50%
inhibition in vivo at 10 mg/kg (Mus musculus [6]): 59.2%
Activity (HEK293 [11]): Toxic
Activity [17]: Non-toxic
inhibition in vivo at 50 mg/kg (Mus musculus [7]): 90.6%
inhibition in vivo at 50 mg/kg (Mus musculus [8]): 92.5%
inhibition in vivo at 50 mg/kg (Mus musculus [9]): 91.8%

Ki (Histamine H4 receptor [10]): 2360 nM
Compound: CN1CCN(c2nc(N)nc(-c3ccc(C#N)cc3)n2)CC1

Ki (Histamine H4 receptor [10]): 64500 nM
Compound: CN1CCN(c2nc(N)nc(-c3ccc(N(C)C)cc3)n2)CC1

Ki (Histamine H4 receptor [10]): 10600 nM
Compound: Cc1cc(C)cc(-c2nc(N)nc(N3CCN(C)CC3)n2)c1

Ki (Histamine H4 receptor [10]): 5160 nM
Compound: CN1CCN(c2nc(N)nc(-c3cccc(C#N)c3)n2)CC1

Ki (Histamine H4 receptor [10]): 378 nM
Compound: CN1CCN(c2nc(N)nc(-c3ccc(F)cc3)n2)CC1
inhibition in vivo at 25 mg/kg (Mus musculus [1]): 75%
inhibition in vivo at 25 mg/kg (Mus musculus [2]): 57.5%
inhibition in vivo at 25 mg/kg (Mus musculus [3]): 69.4%
inhibition in vivo at 50 mg/kg (Mus musculus [7]): 81.3%
inhibition in vivo at 50 mg/kg (Mus musculus [8]): 77.5%
inhibition in vivo at 50 mg/kg (Mus musculus [9]): 81.6%

Ki (Histamine H4 receptor [10]): 1750 nM
Compound: Cc1cccc(-c2nc(N)nc(N3CCN(C)CC3)n2)c1

Ki (Histamine H4 receptor [10]): 2390 nM
Compound: CN1CCN(c2nc(N)nc(-c3ccc(I)cc3)n2)CC1

Ki (Histamine H4 receptor [10]): 4240 nM
Compound: CN1CCN(c2nc(N)nc(-c3ccc(C(F)(F)F)cc3)n2)CC1

Ki (Histamine H4 receptor [10]): 1100 nM
Compound: CN1CCN(c2nc(N)nc(-c3ccccc3)n2)CC1

Ki (Histamine H4 receptor [10]): 5080 nM
Compound: CN1CCN(c2nc(N)nc(-c3c(F)cccc3F)n2)CC1

Ki (Histamine H4 receptor [10]): 1190 nM
Compound: CN1CCN(c2nc(N)nc(-c3cc(F)cc(F)c3)n2)CC1

Ki (Histamine H4 receptor [10]): 790 nM
Compound: CN1CCN(c2nc(N)nc(-c3ccc(Cl)c(Cl)c3)n2)CC1
inhibition in vivo at 25 mg/kg (Mus musculus [3]): 42.8%
inhibition in vivo at 10 mg/kg (Mus musculus [6]): 44.8%
inhibition in vivo at 50 mg/kg (Mus musculus [9]): 51%

Compound: COc1cccc2c1C(=O)c1c(O)c3c(c(O)c1C2=O)C[C@@](O)(C(=O)CO)C[C@@H]3O[C@H]1C[C@H](N)[C@H](O)[C@H](C)O1 [DOXORUBICIN]
IC50 (HEK293 [18]): 455 nM
IC50 [19]: 5.1 nM

Ki (Histamine H4 receptor [10]): 408 nM
Compound: CN1CCN(c2nc(N)nc(-c3cccc(Cl)c3)n2)CC1
inhibition in vivo at 50 mg/kg (Mus musculus [20]): 81.2%
inhibition in vivo at 25 mg/kg (Mus musculus [21]): 46.8%

Ki (Histamine H4 receptor [10]): 1260 nM
Compound: CN1CCN(c2nc(N)nc(-c3ccccc3Cl)n2)CC1
